Data reported in ChEMBL document CHEMBL4371052, “Diarylcarbonates are a new class of deubiquitinating enzyme inhibitor” (Bioorg Med Chem Lett, 2019).
Calls of active or inactive are those of the source. The rule behind the calls is not given here.

Key:
[1] = target: Ubiquitin carboxyl-terminal hydrolase isozyme L5 (Homo sapiens) (UniProt Q9Y5K5); test: Inhibition of UCHL5 in HEK293T cell lysates at 25 uM using HA-tagged vinyl-sulfone as substrate measured after 2 to 30 mins by Western blot analysis; type: subcellular; settings: Lysate
Chain of Ubiquitin carboxyl-terminal hydrolase isozyme L5 (Homo sapiens) (Q9Y5K5 whole entry): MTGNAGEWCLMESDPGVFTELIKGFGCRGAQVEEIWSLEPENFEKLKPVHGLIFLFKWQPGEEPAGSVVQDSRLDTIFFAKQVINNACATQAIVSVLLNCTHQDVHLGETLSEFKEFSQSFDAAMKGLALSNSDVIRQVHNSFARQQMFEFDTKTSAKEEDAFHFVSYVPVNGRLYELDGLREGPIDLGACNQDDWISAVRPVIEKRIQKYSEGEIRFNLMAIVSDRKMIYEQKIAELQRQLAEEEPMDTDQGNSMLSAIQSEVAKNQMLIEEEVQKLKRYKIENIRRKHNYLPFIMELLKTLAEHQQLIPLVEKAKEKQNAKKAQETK
Procedure, shortened: (§1)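 HEK 293T lysate (1.5 mg/ml) given compound (25 μM) or DMSO at the same time as HA-Ub-VS (1.5 μM). Aliquots withdrawn over time were run on SDS-PAGE and immunoblotted for HA.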

[2] = target: Pancreatic elastase (Sus scrofa) (UniProt P08419+P00772); test: Inhibition of porcine pancreatic elastase; type: protein assay
[3] = target: T1, Ubiquitin carboxyl-terminal hydrolase 8 (Homo sapiens) (UniProt P40818); test: Inhibition of USP8 in HEK293T cell lysates assessed as enzyme recovery at 250 uM using HA-tagged vinyl-sulfone as substrate preincubated for 40 mins followed by 10-fold dilution and subsequent substrate addition measured up to 2 hrs by Western blot analysis; type: subcellular; settings: Lysate
T1 sequence (whole entry): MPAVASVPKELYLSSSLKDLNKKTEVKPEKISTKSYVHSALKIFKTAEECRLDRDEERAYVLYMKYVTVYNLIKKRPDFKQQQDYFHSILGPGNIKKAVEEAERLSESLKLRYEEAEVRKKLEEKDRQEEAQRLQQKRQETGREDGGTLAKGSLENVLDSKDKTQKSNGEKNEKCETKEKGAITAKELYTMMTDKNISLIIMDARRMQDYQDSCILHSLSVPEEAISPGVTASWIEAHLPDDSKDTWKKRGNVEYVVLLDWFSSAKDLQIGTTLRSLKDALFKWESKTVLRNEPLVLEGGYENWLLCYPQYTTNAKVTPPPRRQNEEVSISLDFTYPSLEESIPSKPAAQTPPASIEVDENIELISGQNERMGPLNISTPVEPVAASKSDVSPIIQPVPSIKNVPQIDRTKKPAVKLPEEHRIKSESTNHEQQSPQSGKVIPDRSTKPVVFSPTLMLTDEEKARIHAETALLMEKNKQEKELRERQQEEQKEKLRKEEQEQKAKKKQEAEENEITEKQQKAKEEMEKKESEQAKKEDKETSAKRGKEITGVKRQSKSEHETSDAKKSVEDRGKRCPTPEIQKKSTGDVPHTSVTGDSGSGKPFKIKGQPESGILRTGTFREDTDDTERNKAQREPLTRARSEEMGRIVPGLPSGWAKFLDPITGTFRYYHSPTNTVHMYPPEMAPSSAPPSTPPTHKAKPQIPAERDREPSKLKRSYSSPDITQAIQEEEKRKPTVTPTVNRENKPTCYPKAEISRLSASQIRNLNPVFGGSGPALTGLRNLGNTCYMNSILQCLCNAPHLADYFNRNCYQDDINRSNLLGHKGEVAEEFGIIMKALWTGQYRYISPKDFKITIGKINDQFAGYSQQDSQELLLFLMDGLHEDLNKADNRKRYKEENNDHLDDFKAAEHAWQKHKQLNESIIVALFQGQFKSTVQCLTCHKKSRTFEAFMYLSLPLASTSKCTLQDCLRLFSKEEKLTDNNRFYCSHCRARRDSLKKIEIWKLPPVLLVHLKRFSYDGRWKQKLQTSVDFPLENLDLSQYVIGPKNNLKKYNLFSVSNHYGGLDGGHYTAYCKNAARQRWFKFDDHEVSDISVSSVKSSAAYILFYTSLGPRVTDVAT

[4] = target: Ubiquitin carboxyl-terminal hydrolase 9X (Homo sapiens) (UniProt Q93008); test: Inhibition of USP9x in HEK293T cell lysates at 25 uM using HA-tagged vinyl-sulfone as substrate preincubated for 19 to 60 mins followed by substrate addition and measured after 19 to 25 mins by Western blot analysis; type: subcellular; settings: Lysate
Chain of Ubiquitin carboxyl-terminal hydrolase 9X (Homo sapiens) (Q93008 whole entry, the tested form may be a part): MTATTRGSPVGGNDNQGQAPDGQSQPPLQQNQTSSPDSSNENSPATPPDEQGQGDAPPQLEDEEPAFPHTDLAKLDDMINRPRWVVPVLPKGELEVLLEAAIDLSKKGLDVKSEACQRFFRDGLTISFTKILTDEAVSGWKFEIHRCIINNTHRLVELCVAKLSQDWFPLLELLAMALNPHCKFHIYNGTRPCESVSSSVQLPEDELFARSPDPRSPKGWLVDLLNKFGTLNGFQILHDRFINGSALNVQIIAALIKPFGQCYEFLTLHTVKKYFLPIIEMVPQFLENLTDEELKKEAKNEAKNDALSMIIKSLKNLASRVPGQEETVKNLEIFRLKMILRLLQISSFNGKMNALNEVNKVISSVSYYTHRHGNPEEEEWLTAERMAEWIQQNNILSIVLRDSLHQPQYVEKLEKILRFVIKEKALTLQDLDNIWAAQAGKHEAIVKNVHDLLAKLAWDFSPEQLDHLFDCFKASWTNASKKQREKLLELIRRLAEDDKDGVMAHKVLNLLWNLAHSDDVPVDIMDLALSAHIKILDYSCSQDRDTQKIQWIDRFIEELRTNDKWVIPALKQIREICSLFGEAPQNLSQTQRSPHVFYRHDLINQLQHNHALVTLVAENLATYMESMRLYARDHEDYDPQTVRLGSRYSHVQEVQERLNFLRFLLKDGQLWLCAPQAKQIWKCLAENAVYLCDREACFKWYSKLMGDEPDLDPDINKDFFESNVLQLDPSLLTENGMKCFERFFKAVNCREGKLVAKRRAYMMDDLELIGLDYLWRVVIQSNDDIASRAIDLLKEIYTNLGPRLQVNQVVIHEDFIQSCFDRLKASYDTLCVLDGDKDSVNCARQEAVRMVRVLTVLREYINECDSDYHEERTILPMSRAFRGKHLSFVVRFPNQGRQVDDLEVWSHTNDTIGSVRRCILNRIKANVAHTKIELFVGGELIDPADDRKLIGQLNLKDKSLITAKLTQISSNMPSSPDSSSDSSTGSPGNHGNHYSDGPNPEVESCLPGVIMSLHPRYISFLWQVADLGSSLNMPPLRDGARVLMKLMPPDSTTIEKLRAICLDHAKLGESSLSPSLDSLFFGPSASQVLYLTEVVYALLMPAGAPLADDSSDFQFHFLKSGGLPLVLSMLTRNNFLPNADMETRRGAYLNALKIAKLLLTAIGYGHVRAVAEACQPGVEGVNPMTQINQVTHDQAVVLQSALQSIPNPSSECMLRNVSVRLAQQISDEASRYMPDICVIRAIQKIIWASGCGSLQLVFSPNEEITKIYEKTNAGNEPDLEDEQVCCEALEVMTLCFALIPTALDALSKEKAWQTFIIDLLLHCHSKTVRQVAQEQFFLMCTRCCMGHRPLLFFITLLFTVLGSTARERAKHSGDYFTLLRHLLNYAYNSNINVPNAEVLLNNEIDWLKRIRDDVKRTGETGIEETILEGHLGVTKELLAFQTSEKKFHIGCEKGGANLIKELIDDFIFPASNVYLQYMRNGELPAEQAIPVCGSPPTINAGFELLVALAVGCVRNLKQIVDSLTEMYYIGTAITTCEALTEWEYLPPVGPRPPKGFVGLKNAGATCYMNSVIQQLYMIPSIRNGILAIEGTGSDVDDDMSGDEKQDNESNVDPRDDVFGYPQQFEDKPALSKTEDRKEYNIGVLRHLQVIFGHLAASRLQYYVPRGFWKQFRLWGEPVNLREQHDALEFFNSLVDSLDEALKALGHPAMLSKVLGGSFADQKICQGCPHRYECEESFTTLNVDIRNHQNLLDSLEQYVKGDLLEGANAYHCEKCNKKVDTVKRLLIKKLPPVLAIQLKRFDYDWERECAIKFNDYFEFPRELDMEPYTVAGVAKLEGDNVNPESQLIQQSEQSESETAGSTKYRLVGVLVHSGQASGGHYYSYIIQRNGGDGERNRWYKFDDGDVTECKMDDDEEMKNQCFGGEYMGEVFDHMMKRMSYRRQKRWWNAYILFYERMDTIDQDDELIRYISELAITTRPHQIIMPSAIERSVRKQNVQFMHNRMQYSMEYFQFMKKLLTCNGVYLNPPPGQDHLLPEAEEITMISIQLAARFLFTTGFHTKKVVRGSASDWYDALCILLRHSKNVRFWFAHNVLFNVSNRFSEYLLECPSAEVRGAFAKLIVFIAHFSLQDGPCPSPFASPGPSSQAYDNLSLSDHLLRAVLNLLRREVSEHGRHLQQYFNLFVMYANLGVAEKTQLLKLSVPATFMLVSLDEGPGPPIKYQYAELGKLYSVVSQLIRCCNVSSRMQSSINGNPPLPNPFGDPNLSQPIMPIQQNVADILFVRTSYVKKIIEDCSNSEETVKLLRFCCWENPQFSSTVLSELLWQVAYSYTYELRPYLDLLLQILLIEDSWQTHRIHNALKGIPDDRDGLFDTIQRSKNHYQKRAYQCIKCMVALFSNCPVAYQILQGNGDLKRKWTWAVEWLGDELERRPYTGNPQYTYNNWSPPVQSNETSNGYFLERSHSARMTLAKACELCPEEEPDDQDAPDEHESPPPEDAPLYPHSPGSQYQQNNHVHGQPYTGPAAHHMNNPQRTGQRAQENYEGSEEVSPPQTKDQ

Trypsin = Trypsin (Homo sapiens, UniProt P07477+P07478+P35030); test: Substrate activity at trypsin (unknown origin) by Michaelis-Menten plot analysis; type: ADME, protein assay
Procedure, shortened: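 Diarylcarbonate hydrolysis by chymotrypsin or trypsin measured across substrate concentrations; velocity versus substrate concentration fit for Km and kcat.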

[5] = target: Ubiquitin carboxyl-terminal hydrolase 7 (Homo sapiens) (UniProt Q93009); test: Inhibition of USP7 in human MCF7 cells assessed as decrease in Mdm2 expression at 25 uM after 4 hrs by Western blot analysis; type: cell-based
Chain of Ubiquitin carboxyl-terminal hydrolase 7 (Homo sapiens) (Q93009 whole entry, looked up, the tested form may be a part): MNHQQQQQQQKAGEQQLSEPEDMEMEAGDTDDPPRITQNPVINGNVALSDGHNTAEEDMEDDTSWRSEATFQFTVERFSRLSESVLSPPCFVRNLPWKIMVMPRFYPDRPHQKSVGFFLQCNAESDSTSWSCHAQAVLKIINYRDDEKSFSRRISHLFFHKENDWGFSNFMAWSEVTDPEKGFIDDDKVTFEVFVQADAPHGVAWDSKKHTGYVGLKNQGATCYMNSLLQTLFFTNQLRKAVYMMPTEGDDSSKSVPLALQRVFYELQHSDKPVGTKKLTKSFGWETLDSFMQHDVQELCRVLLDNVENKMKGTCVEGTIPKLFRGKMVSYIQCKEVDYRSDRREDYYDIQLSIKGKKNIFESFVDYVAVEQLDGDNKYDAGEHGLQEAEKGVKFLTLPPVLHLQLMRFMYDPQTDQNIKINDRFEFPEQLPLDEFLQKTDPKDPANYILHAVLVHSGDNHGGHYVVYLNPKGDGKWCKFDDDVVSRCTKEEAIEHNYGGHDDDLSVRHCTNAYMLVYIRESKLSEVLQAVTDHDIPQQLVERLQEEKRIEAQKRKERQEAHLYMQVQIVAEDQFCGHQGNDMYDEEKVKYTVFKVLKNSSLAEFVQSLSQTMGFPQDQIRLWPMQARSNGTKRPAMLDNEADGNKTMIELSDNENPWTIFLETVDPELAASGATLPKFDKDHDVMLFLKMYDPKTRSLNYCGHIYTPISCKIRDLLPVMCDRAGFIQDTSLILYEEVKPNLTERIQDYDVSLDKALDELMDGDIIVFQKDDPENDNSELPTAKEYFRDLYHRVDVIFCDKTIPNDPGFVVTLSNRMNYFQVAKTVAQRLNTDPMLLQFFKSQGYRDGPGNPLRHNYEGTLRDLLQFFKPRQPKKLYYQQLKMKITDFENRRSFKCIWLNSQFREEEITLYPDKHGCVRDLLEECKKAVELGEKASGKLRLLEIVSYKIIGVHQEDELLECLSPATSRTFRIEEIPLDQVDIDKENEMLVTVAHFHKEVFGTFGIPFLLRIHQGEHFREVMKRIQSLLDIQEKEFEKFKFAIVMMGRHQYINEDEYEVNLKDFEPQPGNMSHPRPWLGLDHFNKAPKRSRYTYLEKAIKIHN
Procedure, shortened: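 MCF7 cells treated with compound for 4 h. Mdm2, p53 and p21 levels were determined by immunoblotting.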

[6] = target: Ubiquitin carboxyl-terminal hydrolase isozyme L5 (Homo sapiens) (UniProt Q9Y5K5); test: Inhibition of UCHL5 in HEK293T cell lysates assessed as enzyme recovery at 250 uM using HA-tagged vinyl-sulfone as substrate preincubated for 40 mins followed by 10-fold dilution and subsequent substrate addition measured within 15 mins by Western blot analysis; type: subcellular; settings: Lysate
[7] = target: Ubiquitin carboxyl-terminal hydrolase 17-like protein 24 (Homo sapiens) (UniProt Q0WX57); test: Inhibition of USP17 in HEK293T cell lysates at 25 uM using HA-tagged vinyl-sulfone as substrate preincubated for 19 to 60 mins followed by substrate addition and measured after 19 to 25 mins by Western blot analysis; type: subcellular; settings: Lysate
Chain of Ubiquitin carboxyl-terminal hydrolase 17-like protein 24 (Homo sapiens) (Q0WX57 whole entry): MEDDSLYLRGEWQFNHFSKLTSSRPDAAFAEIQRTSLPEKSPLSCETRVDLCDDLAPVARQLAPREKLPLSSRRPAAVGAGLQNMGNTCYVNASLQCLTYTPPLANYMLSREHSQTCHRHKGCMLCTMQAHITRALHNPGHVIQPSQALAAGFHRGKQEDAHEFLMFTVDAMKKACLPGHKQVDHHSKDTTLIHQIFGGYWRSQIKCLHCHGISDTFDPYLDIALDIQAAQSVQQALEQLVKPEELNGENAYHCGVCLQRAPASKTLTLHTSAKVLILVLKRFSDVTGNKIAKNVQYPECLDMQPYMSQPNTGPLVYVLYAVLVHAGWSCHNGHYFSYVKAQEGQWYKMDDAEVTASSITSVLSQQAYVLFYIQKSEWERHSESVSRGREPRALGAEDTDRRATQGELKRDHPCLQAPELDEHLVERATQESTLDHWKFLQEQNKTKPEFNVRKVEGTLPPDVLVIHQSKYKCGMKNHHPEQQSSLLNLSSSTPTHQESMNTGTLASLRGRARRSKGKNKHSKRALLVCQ

[8] = target: T2, Ubiquitin carboxyl-terminal hydrolase isozyme L3 (Homo sapiens) (UniProt P15374); test: Inhibition of UCHL3 in HEK293T cell lysates at 25 uM using HA-tagged vinyl-sulfone as substrate measured after 2 to 30 mins by Western blot analysis; type: subcellular; settings: Lysate; procedure, shortened: as §1
T2 sequence (whole entry): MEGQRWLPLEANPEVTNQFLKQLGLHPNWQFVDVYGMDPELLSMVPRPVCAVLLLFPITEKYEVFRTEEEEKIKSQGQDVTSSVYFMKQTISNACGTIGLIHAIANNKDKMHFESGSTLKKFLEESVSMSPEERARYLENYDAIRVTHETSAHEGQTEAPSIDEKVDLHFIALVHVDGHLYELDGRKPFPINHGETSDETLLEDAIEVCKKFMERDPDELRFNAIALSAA

[9] = target: Ubiquitin carboxyl-terminal hydrolase 7 (Homo sapiens) (UniProt Q93009); test: Inhibition of recombinant His6-tagged USP7 catalytic domain (unknown origin) assessed as association constant using Ub-AMC as substrate by fluorescence assay
[10] = target: Ubiquitin carboxyl-terminal hydrolase 9X (Homo sapiens) (UniProt Q93008); test: Inhibition of recombinant His6-tagged USP9x catalytic domain (unknown origin) using Ub-AMC as substrate by fluorescence assay; settings: TDE = time-dependent effect

NCc1ccc(OC(=O)Oc2ccc3ccccc3c2)cc1
inhibition [1]: inactive | inhibition [2]: inactive | inhibition [3]: inactive | inhibition [4]: Active | Kcat (Trypsin): 0.02 s⁻¹ | Km (Trypsin; trypsin (isolated enzyme, unknown origin)): 1 µM | inhibition [5]: Active | inhibition [6]: Active | inhibition [7]: Active | inhibition [8]: inactive | K [9]: 9 M⁻¹ s⁻¹ | inhibition [10]: Tde
